Hits are enriched below; roughly 4.9% of the tested compounds scored in any of these assays.
STAT1 act: increases IFN-gamma driven STAT1 reporter signal; NIH 3T3 STAT1-luciferase reporter, luminescence; 100% = IFN-gamma alone, no compound; activation (% of control), % at 5.5 µM; 200,000 tested, 2.6% active; AID 932;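 active means activation above the screen-wide mean activation plus 3 SD, cut at about 130% in these data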
APP 5'UTR act: APP 5'UTR luciferase reporter activation | AID 1276 | 190,000 tested, 1% active | activation, % at 2 µM | SH-SY5Y APP 5'UTR luciferase reporter, luminescence; zero percent = DMSO vehicle wells;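 active means activation above a set limit, based on mean plus 3 SD of controls, cut at about 140% in these data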
STAT3 blocker: inhibitors of IL-6 induced STAT3 signaling; U3A cells, IL-6 STAT3-luciferase reporter, luminescence; host cell line lacks STAT1; inhibition, % at 5.5 µM; 190,000 tested, 0.89% active;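 active means inhibition above the mean inhibition across all screened compounds plus 3 SD, cut at about 44% in these data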
NF-kB expr up: NF-kB expression increase, human neuronal cells; NF-kB reporter expression; hits give high values; fold change at 12.5 µM; 190,000 tested, 1.6% active; AID 1239; in the data active means fold change above about 3.3
STAT3 activator: STAT3 signaling activation; U3A cells, IL-6 STAT3-luciferase reporter, luminescence; 100% = signal with IL-6 EC80 alone; activation (% of control), % at 5.6 µM; 190,000 tested, 0.91% active;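 active means activation above the screen-wide mean of compound activation plus 3 SD, cut at about 130% in these data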
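Test system: human U3A cells carrying STAT3-luciferase construct; control set: IL-6-only wells as 100% reference; timing: compound pre-incubation 1 h before IL-6, then 6 h stimulation at 37 °C; also added: IL-6 stimulus at 33 ng/mL final; evaluation: % activation versus median of IL-6-stimulated wells; detection: reporter luminescence signal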
STAT1 inh: reduces IFN-gamma driven STAT1 reporter signal; inhibition, % at 5.5 µM; NIH 3T3 STAT1-luciferase reporter, luminescence; 200,000 tested, 0.35% active; AID 920;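 active means inhibition above a set limit, the mean inhibition across all tested compounds plus 3 SD, cut at about 34% in these data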
Numbers stand for hits; 0 = inactive; - = no result given.

SMILES	STAT1 act	APP 5'UTR act	STAT3 blocker	NF-kB expr up	STAT3 activator	STAT1 inh
Cc1cnc(NC(=O)c2cc3c(s2)CCCC3)s1	0	173	74	4.1	0	42
Cc1csc(NC(=O)/C=C/c2ccc3c(c2)OCO3)n1	0	0	88	0	0	44
Cn1c(=O)c2c(nc(SCC(=O)NCC3CCCO3)n2Cc2ccc(F)cc2)n(C)c1=O (stereo not drawn)	0	0	0	0	0	0
Cc1ccccc1N=Nc1c(C)[nH]n(-c2ccccc2)c1=O	0	0	0	0	0	0
CCCn1nc(C(=O)OCC(=O)NC(C)c2ccccc2)c2ccccc2c1=O (stereo not drawn)	0	0	0	0	0	0
Cc1ccc(-n2cnc3cc(NCc4cccs4)ccc32)cc1	0	0	0	0	0	0
O=[N+]([O-])c1ccc(CCNc2cccc3ccccc23)c([N+](=O)[O-])c1	0	0	0	0	0	0
Cc1cccc(/C=N/Nc2ccc3ccccc3n2)c1	0	0	101.6	0	0	90.3
Cc1ccc(O)c(-c2cc3ccccc3[nH]2)c1	0	0	0	0	0	0
CCOC(=O)c1cc2c(N)c(C(=O)c3ccc(Br)cc3)sc2[nH]c1=O	0	0	0	0	0	0
Cn1c(SCC(=O)c2ccccc2)nnc1-c1ccc(O)cc1	129	0	0	0	0	0
O=C(O)CCC(=O)Nc1ccccc1C(=O)NCCc1ccccc1	135	0	0	0	0	0
O=C(COc1ccccc1[N+](=O)[O-])Nc1cccnc1	0	0	0	0	0	0
Cc1c(C#N)c(NC(=O)CCl)n(Cc2cccs2)c1C	0	0	0	0	0	0
CC(C)C(=O)Nc1cccc(C(=O)Nc2nnc(C(C)C)s2)c1	146.3	0	0	0	0	0
Cc1ccc(OCc2nc3ccccc3[nH]2)cc1	147	164	0	0	0	0
O=C(/C=C/c1ccco1)Nc1nc(-c2ccccc2)cs1	133.2	0	0	0	0	0
O=C(Nc1cccc([N+](=O)[O-])c1)c1ccn[nH]1	0	0	0	0	0	0
COc1cc(S(=O)(=O)n2nc(C)cc2C)c(OC)cc1Cl	0	0	0	0	0	0
CC(=O)Nc1ccc(NC(=S)Nc2ccccc2)cc1	0	0	0	0	0	0
CC1CN(CC(O)COCc2ccc3c(c2)OCO3)CC(C)O1 (stereo not drawn)	0	0	0	0	0	0
Cn1cc(CNCc2ccc(OC(F)(F)F)cc2)c(-c2ccc3c(c2)OCCO3)n1	0	0	56.3	0	0	0
Nc1c(C(=O)NCc2ccco2)nnn1CC(=O)Nc1ccc2c(c1)OCO2	0	0	0	4	0	0
CCOc1cc(S(=O)(=O)n2ccnc2)ccc1Cl	0	0	0	3.56	0	0
CCOC(=O)c1c(C)[nH]c(C2=NNC(=Nc3ccccc3)SC2)c1C	0	0	0	0	0	0
SMILES	STAT1 act	APP 5'UTR act	STAT3 blocker	NF-kB expr up	STAT3 activator	STAT1 inh
CCc1nnc(NC(=O)C2Cc3ccccc3CN2S(=O)(=O)CC)s1 (stereo not drawn)	0	0	0	0	0	0
O=C(c1ccc(F)cc1F)N1CCN(c2n[nH]c(=O)[nH]c2=O)CC1	0	0	0	0	0	0
O=[N+]([O-])c1ccc(/C=C/c2ccc3ccccc3n2)cc1	0	165.4	78.5	5.2	0	52.2
Cc1ccc(S(=O)(=O)Nc2cccc(NC(=O)CN3CCCCC3)c2)cc1	0	0	0	0	0	0
O=C(Nc1nc2ccc(F)cc2s1)C1CCCO1 (stereo not drawn)	146	0	0	3.9	0	0
CN(C)c1ncccc1-c1nc2ccccc2s1	0	0	0	0	0	0
Nc1[nH]nc2nc(NCc3ccccc3)c3c(c12)CCN(Cc1ccccc1)C3	0	0	0	4.3	0	0
O=C(O)C1=C[C@@H](c2coc3ccccc3c2=O)C[C@@H](OCCCCO)O1	0	0	-	0	-	0
Cc1cc(C)c(S(=O)(=O)Nc2cc(SCC(=O)O)c(O)c3ccccc23)cc1C	0	0	0	0	135	0
O=C(COC(=O)CSc1ccc2ccccc2c1Br)NC1CC1	0	0	0	0	0	0

Screening results from PubChem.
